# Experimental data taken from the RNAGym collection of RNA variant scans (doi:10.1002/anie.201605470).
# B1: Osa-1-4 twister ribozyme (parent)
# chain: CCGCCUAACACUGCCAAUGCCGGUCCCAAGCCCGGAUAAAAGUGGAGGGGGCGG
# Variants of: B1
# Experiment: self-cleavage, relative activity (ratio to wild type); higher = more cleavage; co-transcriptional
# Method in brief: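 A DNA template for a 54-nucleotide Oryza sativa twister ribozyme was synthesised with 97 % wild-type base and 1 % of each other base at the 48 positions downstream of the cleavage site. It was transcribed in vitro for 2 h at 37 °C, allowing co-transcriptional self-cleavage, then reverse-transcribed with a template-switching oligonucleotide, PCR-amplified and deep-sequenced. Cleavage status was scored from reads with or without upstream sequence. Relative activity is fraction cleaved normalised to wild type.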
row,Variant,self-cleavage
1,C21U C32U,0.13
2,C21U C32G,0.11
3,C21G G22U,0.5
4,C21G G22A,0.49
5,C21G G22C,0.16
6,C21A G54U,0.59
7,C21A G54C,0.32
8,C21A G54A,0.29
9,C21A G42U,0.05
10,C21A G42A,0.1
11,C21A G42C,0.07
12,C21U G30A,0.04
13,C21U G30C,0.06
14,C21U G30U,0.04
15,C21G C27A,0.04
16,C21G C27U,0.02
17,C21G C27G,0.03
18,C21G C33A,0.03
19,C21G C33G,0.05
20,C21G C33U,0.05
21,C21A G50A,0.85
22,C21A G50C,0.24
23,C21A G50U,0.52
24,C21A G19A,0.4

row,Variant,self-cleavage
1,C21A G19U,0.07
2,C21A G19C,0.03
3,C21U C9U,0.92
4,C21U C9G,0.74
5,C21U C9A,0.55
6,C21A G23U,0.04
7,C21A G23C,0.03
8,C21A G23A,0.07
9,C21U G54U,0.93
10,C21U G54C,0.89
11,C21U G54A,0.96
12,C21A C31U,0.21
13,C21A C31G,0.07
14,C21A C31A,0.04
15,C21G G53C,0.02
16,C21G G53U,0.04
17,C21G G53A,0.08
18,C21G G54A,0.07
19,C21G G54C,0.07
20,C21G G54U,0.11
21,C21U G13C,0.03
22,C21U G13A,0.11
23,C21U G13U,0.04
24,C21G U43A,0.09

row,Variant,self-cleavage
1,C21G U43C,0.05
2,C21G U43G,0.08
3,C21U G42A,0.51
4,C21U G42C,0.18
5,C21U G42U,0.09
6,C21U G53U,0.32
7,C21U G53A,0.64
8,C21U G53C,0.1
9,G22A G47A,0.13
10,G22A G47U,0.12
11,G22A G47C,0.08
12,C20U U18G,0.82
13,C20U U18A,0.86
14,C20U U18C,0.87
15,C21U C33A,0.08
16,C21U C33G,0.07
17,C21U C33U,0.47
18,G22A G44A,0.94
19,G22A G44U,0.84
20,G22A G44C,0.92
21,C21U G49U,0.14
22,C21U G49A,0.14
23,C21U G49C,0.08
24,C21G G50C,0.06

row,Variant,self-cleavage
1,C21G G50U,0.1
2,C21G G50A,0.09
3,G22A G42C,0.1
4,G22A G42A,0.17
5,G22A G42U,0.05
6,C21U G34C,0.96
7,C21U G34U,1.05
8,C21U G34A,1.05
9,C20U G54C,0.84
10,C20U G54U,0.85
11,C20U G54A,0.75
12,C21G C9G,0.07
13,C21G C9A,0.04
14,C21G C9U,0.04
15,G22A G34U,0.21
16,G22A G34C,0.11
17,G22A G34A,0.14
18,C21A C9U,0.1
19,C21A C9G,0.11
20,C21A C9A,0.07
21,C21G C31A,0.02
22,C21G C31U,0.05
23,C21G C31G,0.06
24,C21U G23A,0.1

row,Variant,self-cleavage
1,C21U G23U,0.06
2,C21U G23C,0.06
3,C21G G34C,0.83
4,C21G G34A,0.3
5,C21G G34U,0.89
6,C21U G48A,0.1
7,C21U G48C,0.11
8,C21U G48U,0.1
9,C21U U24C,0.26
10,C21U U24A,0.29
11,C21U U24G,0.09
12,C21A C27G,0.04
13,C21A C27U,0.08
14,C21A C27A,0.08
15,C21U G22A,0.26
16,C21U G22C,0.17
17,C21U G22U,0.1
18,C21G C32A,0.03
19,C21G C32G,0.06
20,C21G C32U,0.02
21,C21U C31G,0.14
22,C21U C31U,0.97
23,C21U C31A,0.06
24,C21U G45U,0.11

row,Variant,self-cleavage
1,C21U G45A,0.22
2,C21U G45C,0.07
3,C21U C25G,0.14
4,C21U C25U,0.88
5,C21U C25A,0.11
6,C21U U43A,0.89
7,C21U U43C,0.32
8,C21U U43G,0.47
9,C21G G48C,0.03
10,C21G G48U,0.02
11,C21G G48A,0.03
12,C21G U18A,0.1
13,C21G U18C,0.08
14,C21G U18G,0.11
15,C20U G47C,0.15
16,C20U G47A,0.28
17,C20U G47U,0.29
18,C21A U18G,0.6
19,C21A U18C,0.82
20,C21A U18A,0.83
21,C21U U18A,1
22,C21U U18G,0.78
23,C21U U18C,1.03
24,C21U U37A,1.07

row,Variant,self-cleavage
1,C21U U37G,1.04
2,C21U U37C,1.05
3,C21G G30U,0.02
4,C21G G30A,0.02
5,C21G G30C,0.02
6,C21A G13A,0.07
7,C21A G13C,0.03
8,C21A G13U,0.04
9,C21G G35A,0.08
10,C21G G35U,0.06
11,C21G G35C,0.03
12,C21A G48U,0.05
13,C21A G48C,0.07
14,C21A G48A,0.06
15,C21U G47U,0.23
16,C21U G47A,0.19
17,C21U G47C,0.12
18,C21A G51C,0.07
19,C21A G51U,0.25
20,C21A G51A,0.31
21,C21G C25A,0.04
22,C21G C25U,0.05
23,C21G C25G,0.03
